For series [1], the system named is Thoracic aorta. Put plainly: Vasodilation activity against KCl-induced Sprague-Dawley rat thoracic aorta vessels contraction at 40 uM. The format is functional. Put shortly:
(§1)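 Aortic rings of about 2 mm from anesthetized SD rats mounted in Krebs solution at 37 °C under oxygen, preload 9.8 mN, equilibrated about 1 h. Rings contracted with 25 mM K⁺, then compound added cumulatively. Relaxation (%) = (maximum KCl tension − tension after compound)/(maximum KCl tension − preload). ADT-OH served as control; mean ± SD, n = 4.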

Series [2] concerns HUVEC. Put plainly: Inhibition of H2O2-induced oxidative damage in HUVECs preincubated for 24 hrs followed by H2O2 addition and measured after 2 hrs by MTT method. The format is functional, cell-based. To be noted: Homo sapiens, time 26.0 hrs. In short, it runs like this: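 HUVECs were seeded and grown 24 h at 37 °C, 5% CO₂, then given compound (0.5, 5 or 20 μM) for 24 h. Control and model wells received serum-free medium instead. Model and treated wells were then exposed to 1 mM H₂O₂ for 2 h, followed by MTT for 4 h, DMSO, and absorbance at 570 nm. Trolox was the positive control; mean ± SD, n = 5.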
(In general: Tetrazolium dyes change colour on reduction, which living cells bring about.)

For series [3], the system named is Thoracic aorta. Put plainly: Vasodilation activity against KCl-induced Sprague-Dawley rat thoracic aorta vessels contraction at 1 uM. Type of series: functional. In short, it runs like this:
as §1

Series [4] in a line: Cytotoxicity against mouse BMDM cells assessed as cell viability at 100 uM incubated for 24 hrs by MTT assay. Type of series: toxicity, cell-based. To be noted: BMDM cells (bone marrow-derived macrophages), read-out: Activity. Put shortly: (§2)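 Primary bone marrow macrophages taken from 6-week-old male C57 mice and cultured 6–7 days before use. Compounds dosed for 24 h, then MTT added for 4 h and formazan dissolved in DMSO; absorbance read at 570 nm. Triplicate wells; medium-only and untreated-cell controls; mean ± SD, n = 4.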

For series [5], the system named is Thoracic aorta. Put plainly: Vasodilation activity against KCl-induced Sprague-Dawley rat thoracic aorta vessels contraction at 20 uM. Type of series: functional. In short, it runs like this: as §1
Series [6] relates to Thoracic aorta. Put plainly: Vasodilation activity against KCl-induced Sprague-Dawley rat thoracic aorta vessels contraction at 5 uM. Type of series: functional. Put shortly: as §1
Series [7] can be described thus: Induction of H2S release in phosphate buffer at 100 uM measured upto 150 mins under L-cysteine stimulated condition by microplate reader analysis. To be noted: 2.5 h. In short, it runs like this: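 Compound (100 μM) incubated with 1 mM L-cysteine in phosphate buffer at 37 °C, sampled at 0–150 min. Each sample quenched with zinc acetate and trichloroacetic acid, then N,N-dimethyl-p-phenylenediamine and FeCl₃ in HCl added. Absorbance read at 670 nm after 10 min; H₂S quantified against a NaHS standard curve (5–150 μM).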

Series [8] relates to Thoracic aorta. Put plainly: Vasodilation activity against KCl-induced Sprague-Dawley rat thoracic aorta vessels contraction in presence of glyburide. The format is functional, tissue-based.
Series [9] is described as follows: Water solubility of the compound after 20 mins by HPLC analysis. The format is physicochemical. In short, it runs like this: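 Compound suspended in 1 mL water at room temperature, sonicated 20 min and passed through a 0.22 μm filter. Filtrate analyzed by HPLC (MeCN/water 95:5, 1.0 mL/min, UV 254 nm) and quantified against a standard curve of 0.5–500 μg/mL in MeOH.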

Series [10] in a line: Cytotoxicity against mouse BMDM cells assessed as cell viability at 50 uM incubated for 24 hrs by MTT assay. The format is toxicity, cell-based. The settings on record: BMDM cells (bone marrow-derived macrophages), read-out: Activity. Put shortly: as §2
Series [11] deals with HUVEC. Put plainly: Cytotoxicity against HUVECs at 0.5 to 200 uM incubated for 24 hrs by MTT assay. Type of series: toxicity, cell-based. To be noted: human, dose 0.5-200 µM. In short, it runs like this: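 HUVECs bought from ATCC; compounds given for 24 h, then MTT (5 mg/mL, 20 μL/well) added for 4 h. Formazan dissolved in DMSO and absorbance read at 570 nm. Medium-only and untreated-cell wells served as controls.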

In series [12] the test system is Thoracic aorta. Put plainly: Vasodilation activity against KCl-induced Sprague-Dawley rat thoracic aorta vessels contraction at 10 uM. The format is functional. In short, it runs like this:
as §1

The subject of the next series is RAW264.7. Put plainly: Lipid lowering activity in ox-LDL stimulated mouse RAW264.7 cells at 50 uM by oil red O staining based microscopic analysis. The format is functional, cell-based. In short, it runs like this: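 RAW 264.7 cells allowed to adhere 2 h, then exposed to ox-LDL (50 μg/mL) plus compound (50 μM) for 24 h. Cells fixed in 4% paraformaldehyde, stained with oil red O, rinsed in 60% isopropanol and counterstained with hematoxylin. Oil red O-positive area percentage quantified microscopically; ANOVA used.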

In brackets after ≈: the same amount, converted by molar mass. Activity calls are given as the source filed them. No cut-off for these calls is given here.

Broadly, the solubility is the concentration that dissolves in the medium under given conditions. For the compound `C=C[C@]1(C)CC[C@@H](C(=C)COC(=O)c2c(F)cccc2C(=O)OCCOc2ccc(-c3cc(=S)ss3)cc2)C[C@H]1C(=C)C`, the Activity in the series with Thoracic aorta [1] was 61.41%; in the series on Thoracic aorta [3], 18.12%; with Thoracic aorta [5] it was 51.85%; with Thoracic aorta [6], 25.08%; in series [7] it was 100 µM; in the series on HUVEC [11], “Non-Toxic”. Also, the Activity with Thoracic aorta [12] stood at 38.87%. Further, the inhibition entry with HUVEC [2] is “Active”. In [4], the viability at 24 h, 100 µM worked out at 347%. Also, the result in the series on Thoracic aorta [8] and in the series on RAW264.7 was Active. Besides, the solubility at 20 min in series [9] worked out at 40 µg/mL (≈ 62.6 µM). In addition, in series [10], the viability at 24 h, 50 µM was 193%.
On to `C=C[C@]1(C)CC[C@@H](C(=C)COC(=O)c2ccccc2C(=O)OCCOc2ccc(-c3cc(=S)ss3)cc2)C[C@H]1C(=C)C`, for which the Activity is 28.25% with Thoracic aorta [1]; -2.99% in the series with Thoracic aorta [3]; 17.46% in the series with Thoracic aorta [5]; 10.01% in the series on Thoracic aorta [6]; 100 µM in series [7]; “Non-Toxic” in the series with HUVEC [11]. Further, the Activity with Thoracic aorta [12] is 17%. Besides, in the series on HUVEC [2], the inhibition result was “Active”. For the same compound, the viability at 24 h, 100 µM in [4] came to 454%. In addition, the viability at 24 h, 50 µM in series [10] came out at 349%. Moreover, the result in the series with RAW264.7 was Active.
Turning to `Oc1ccc(-c2cc(=S)ss2)cc1`, the Activity with Thoracic aorta [1] is given as 75.01%; in the series with Thoracic aorta [3] it was 3.08%; with Thoracic aorta [5], 61.69%; in the series with Thoracic aorta [6] it was 5.39%; with HUVEC [11], “Non-Toxic”; with Thoracic aorta [12], 42.24%. Besides, the inhibition result in the series with HUVEC [2] is “Active”. Besides, in the series with Thoracic aorta [8], the result was inactive.

The record behind these values is ChEMBL document CHEMBL5357041, “Discovery of novel β-elemene hybrids with hydrogen sulfide-releasing moiety possessing cardiovascular protective activity for the treatment of atherosclerosis” (RSC Med Chem, 2024).
